Data as given in PMC9279635 (Acta Pharmaceutica Sinica. B, 2021).

Experiments:
[1] = target: ABL (Homo sapiens, UniProt P00519); assay: Kinase selectivity test, ABL; type: biochemical; details: 10 nmol/L
[2] = target: EPH-A2 (Homo sapiens, UniProt P29317); assay: Kinase selectivity test, EPH-A2; type: biochemical; details: 10 nmol/L
[3] = target: FGFR-1 (Homo sapiens, UniProt P11362); assay: Kinase selectivity test, FGFR-1; type: biochemical; details: 10 nmol/L
[4] = target: c-Src (Homo sapiens, UniProt P12931); assay: Kinase selectivity test, c-Src; type: biochemical; details: 10 nmol/L
Chain of c-Src (P12931 whole entry): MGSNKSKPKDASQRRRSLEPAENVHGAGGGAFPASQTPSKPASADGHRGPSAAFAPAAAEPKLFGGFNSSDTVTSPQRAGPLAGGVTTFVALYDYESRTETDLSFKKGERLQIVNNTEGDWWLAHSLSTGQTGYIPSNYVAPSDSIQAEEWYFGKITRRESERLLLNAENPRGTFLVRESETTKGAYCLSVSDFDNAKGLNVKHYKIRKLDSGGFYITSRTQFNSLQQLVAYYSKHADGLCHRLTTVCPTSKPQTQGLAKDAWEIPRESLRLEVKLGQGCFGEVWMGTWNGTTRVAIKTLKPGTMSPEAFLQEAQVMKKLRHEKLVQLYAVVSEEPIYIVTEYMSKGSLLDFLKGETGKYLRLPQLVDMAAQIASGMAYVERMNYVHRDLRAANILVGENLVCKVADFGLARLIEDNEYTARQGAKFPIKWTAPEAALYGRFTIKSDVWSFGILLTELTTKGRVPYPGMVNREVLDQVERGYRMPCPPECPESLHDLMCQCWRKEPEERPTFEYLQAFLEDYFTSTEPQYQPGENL

[5] = target: ALK (Homo sapiens, UniProt Q9UM73); assay: Kinase selectivity test, ALK; type: biochemical; details: 1 μmol/L
[6] = target: T1, Flt-3 (Homo sapiens, UniProt P36888); assay: ELISA kinase assay, Flt-3; type: biochemical; details: read-out: Flt-3 inhibition@100 nmol/L
T1 sequence (P36888 27-993): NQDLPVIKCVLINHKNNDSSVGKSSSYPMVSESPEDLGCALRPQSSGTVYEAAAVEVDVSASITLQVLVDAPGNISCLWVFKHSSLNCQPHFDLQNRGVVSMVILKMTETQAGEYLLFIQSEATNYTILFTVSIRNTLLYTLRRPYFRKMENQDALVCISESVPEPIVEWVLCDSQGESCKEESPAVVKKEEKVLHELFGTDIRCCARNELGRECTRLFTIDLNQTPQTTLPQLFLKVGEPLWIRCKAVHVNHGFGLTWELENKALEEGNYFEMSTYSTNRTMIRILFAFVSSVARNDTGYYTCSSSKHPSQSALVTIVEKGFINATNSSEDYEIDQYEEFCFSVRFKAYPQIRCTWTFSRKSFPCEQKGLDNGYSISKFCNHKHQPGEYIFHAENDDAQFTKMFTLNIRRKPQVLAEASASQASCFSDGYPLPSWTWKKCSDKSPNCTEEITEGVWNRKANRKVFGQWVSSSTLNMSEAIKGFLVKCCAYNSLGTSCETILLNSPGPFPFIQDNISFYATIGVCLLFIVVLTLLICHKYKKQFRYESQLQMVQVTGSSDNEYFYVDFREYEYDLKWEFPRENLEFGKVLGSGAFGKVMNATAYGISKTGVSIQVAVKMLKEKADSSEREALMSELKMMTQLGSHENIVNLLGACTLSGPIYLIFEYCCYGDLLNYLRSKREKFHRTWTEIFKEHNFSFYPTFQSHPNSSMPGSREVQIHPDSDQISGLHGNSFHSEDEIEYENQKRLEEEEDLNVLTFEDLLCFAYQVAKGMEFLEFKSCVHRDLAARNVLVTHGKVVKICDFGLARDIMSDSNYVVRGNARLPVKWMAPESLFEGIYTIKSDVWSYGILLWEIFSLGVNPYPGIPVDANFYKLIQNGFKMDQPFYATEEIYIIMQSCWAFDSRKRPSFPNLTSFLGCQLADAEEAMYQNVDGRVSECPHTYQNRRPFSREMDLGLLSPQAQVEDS

[7] = test system: DDR2 phosphorylation in MRC-5; assay: DDR2 phosphorylation in TGF-β stimulated MRC-5; type: cell-based; details: 1 μmol/L, MRC-5, 24 h TGF-β stimulation
Outline: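 Confluent MRC-5 fibroblasts are stimulated with TGF-β (5 ng/mL) and treated with a range of test compound concentrations for 24 h. Western blots are probed for phospho-DDR2, fibronectin, α-SMA, with GAPDH as loading control.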

[8] = test system: PDGFR; assay: Kinase selectivity test, PDGFR; type: biochemical; details: 10 nmol/L
[9] = target: ErbB4 (Homo sapiens, UniProt Q15303); assay: Kinase selectivity test, ErbB4; type: biochemical; details: 10 nmol/L
[10] = target: T2, AXL (Homo sapiens, UniProt P30530); assay: Kinase selectivity test, AXL; type: biochemical; details: 10 nmol/L
T2 sequence (P30530 26-894): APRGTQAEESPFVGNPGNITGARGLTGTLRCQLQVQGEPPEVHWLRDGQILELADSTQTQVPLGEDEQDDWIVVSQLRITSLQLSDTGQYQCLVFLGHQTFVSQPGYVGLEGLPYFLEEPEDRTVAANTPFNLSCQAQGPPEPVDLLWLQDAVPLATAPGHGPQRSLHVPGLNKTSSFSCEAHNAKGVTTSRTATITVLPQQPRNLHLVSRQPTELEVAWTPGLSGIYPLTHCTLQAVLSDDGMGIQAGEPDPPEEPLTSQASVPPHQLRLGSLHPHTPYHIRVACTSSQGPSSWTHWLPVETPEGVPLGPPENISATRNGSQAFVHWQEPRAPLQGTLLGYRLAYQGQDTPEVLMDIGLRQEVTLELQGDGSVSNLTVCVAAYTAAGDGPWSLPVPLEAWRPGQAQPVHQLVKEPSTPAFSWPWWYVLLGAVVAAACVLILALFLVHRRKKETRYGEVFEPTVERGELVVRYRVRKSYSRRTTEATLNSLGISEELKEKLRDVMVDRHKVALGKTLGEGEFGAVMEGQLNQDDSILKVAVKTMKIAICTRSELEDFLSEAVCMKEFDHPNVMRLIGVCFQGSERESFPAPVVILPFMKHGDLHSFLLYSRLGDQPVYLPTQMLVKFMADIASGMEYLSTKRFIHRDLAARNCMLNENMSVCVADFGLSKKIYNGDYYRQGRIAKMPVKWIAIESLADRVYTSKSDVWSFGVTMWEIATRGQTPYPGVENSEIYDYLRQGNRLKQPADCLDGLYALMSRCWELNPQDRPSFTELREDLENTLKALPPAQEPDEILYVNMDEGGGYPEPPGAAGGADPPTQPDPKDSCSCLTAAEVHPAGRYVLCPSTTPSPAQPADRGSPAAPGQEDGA

[11] = target: KDR (Homo sapiens, UniProt P35968); assay: ELISA kinase assay, KDR; type: biochemical; details: 10 nmol/L
[12] = target: DDR1 (Homo sapiens, UniProt Q08345); assay: ELISA kinase assay, DDR1; type: biochemical
Chain of DDR1 (Q08345 19-913): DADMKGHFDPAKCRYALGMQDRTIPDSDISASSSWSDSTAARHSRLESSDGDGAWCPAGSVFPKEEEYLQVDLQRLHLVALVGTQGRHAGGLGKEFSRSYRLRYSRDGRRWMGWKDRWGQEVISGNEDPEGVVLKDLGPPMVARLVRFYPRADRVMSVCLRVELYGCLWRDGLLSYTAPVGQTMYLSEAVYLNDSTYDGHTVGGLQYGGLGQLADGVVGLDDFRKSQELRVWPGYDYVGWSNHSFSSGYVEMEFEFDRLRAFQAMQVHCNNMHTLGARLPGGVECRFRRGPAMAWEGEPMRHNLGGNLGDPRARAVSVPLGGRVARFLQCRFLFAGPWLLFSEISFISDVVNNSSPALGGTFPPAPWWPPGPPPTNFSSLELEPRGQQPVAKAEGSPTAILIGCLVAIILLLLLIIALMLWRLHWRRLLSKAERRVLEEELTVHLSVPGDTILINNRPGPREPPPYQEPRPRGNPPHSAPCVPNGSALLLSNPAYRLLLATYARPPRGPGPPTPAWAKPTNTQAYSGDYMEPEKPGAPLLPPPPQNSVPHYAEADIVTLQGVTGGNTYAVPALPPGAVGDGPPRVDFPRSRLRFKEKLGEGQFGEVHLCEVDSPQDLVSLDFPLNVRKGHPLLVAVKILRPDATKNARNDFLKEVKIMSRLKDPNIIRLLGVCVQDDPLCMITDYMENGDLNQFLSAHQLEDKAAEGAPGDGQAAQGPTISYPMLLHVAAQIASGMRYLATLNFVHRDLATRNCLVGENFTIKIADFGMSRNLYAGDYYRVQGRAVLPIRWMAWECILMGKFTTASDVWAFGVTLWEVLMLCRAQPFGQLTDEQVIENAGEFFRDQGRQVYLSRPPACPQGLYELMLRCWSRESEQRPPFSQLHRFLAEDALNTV

[13] = target: RET (Homo sapiens, UniProt P07949); assay: ELISA kinase assay, RET; type: biochemical
Chain of RET (P07949 29-1114): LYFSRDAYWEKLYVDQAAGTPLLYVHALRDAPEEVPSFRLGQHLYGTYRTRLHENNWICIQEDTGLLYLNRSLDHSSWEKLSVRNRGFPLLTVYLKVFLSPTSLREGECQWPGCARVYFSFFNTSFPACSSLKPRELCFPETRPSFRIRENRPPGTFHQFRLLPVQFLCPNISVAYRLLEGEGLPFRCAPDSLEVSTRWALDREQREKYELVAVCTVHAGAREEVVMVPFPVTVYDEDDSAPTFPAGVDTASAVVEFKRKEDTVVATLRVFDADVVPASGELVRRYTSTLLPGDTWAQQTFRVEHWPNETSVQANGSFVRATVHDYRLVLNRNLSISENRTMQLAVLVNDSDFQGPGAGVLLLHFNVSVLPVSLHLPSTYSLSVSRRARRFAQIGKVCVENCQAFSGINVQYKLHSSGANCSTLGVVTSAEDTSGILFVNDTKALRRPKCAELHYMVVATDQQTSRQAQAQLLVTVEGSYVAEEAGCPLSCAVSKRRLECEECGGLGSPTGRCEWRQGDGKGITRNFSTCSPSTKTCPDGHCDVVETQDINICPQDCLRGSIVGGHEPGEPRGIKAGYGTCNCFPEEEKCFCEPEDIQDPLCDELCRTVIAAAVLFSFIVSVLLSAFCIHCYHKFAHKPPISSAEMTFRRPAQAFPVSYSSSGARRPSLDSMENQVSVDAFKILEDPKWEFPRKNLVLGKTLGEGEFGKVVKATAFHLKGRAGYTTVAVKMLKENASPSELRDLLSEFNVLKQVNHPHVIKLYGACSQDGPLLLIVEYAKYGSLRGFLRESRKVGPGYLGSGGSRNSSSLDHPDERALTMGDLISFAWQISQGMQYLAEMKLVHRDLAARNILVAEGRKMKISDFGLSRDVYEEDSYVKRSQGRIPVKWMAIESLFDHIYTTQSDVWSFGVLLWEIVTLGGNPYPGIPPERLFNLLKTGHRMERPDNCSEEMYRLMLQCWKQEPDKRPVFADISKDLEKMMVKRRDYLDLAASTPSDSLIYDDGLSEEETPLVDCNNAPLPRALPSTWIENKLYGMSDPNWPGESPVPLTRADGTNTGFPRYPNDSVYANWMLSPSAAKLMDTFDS

[14] = target: VEGFR-1 (Homo sapiens, UniProt P17948); assay: Kinase selectivity test, VEGFR-1; type: biochemical; details: 10 nmol/L
Chain of VEGFR-1 (P17948 27-1338): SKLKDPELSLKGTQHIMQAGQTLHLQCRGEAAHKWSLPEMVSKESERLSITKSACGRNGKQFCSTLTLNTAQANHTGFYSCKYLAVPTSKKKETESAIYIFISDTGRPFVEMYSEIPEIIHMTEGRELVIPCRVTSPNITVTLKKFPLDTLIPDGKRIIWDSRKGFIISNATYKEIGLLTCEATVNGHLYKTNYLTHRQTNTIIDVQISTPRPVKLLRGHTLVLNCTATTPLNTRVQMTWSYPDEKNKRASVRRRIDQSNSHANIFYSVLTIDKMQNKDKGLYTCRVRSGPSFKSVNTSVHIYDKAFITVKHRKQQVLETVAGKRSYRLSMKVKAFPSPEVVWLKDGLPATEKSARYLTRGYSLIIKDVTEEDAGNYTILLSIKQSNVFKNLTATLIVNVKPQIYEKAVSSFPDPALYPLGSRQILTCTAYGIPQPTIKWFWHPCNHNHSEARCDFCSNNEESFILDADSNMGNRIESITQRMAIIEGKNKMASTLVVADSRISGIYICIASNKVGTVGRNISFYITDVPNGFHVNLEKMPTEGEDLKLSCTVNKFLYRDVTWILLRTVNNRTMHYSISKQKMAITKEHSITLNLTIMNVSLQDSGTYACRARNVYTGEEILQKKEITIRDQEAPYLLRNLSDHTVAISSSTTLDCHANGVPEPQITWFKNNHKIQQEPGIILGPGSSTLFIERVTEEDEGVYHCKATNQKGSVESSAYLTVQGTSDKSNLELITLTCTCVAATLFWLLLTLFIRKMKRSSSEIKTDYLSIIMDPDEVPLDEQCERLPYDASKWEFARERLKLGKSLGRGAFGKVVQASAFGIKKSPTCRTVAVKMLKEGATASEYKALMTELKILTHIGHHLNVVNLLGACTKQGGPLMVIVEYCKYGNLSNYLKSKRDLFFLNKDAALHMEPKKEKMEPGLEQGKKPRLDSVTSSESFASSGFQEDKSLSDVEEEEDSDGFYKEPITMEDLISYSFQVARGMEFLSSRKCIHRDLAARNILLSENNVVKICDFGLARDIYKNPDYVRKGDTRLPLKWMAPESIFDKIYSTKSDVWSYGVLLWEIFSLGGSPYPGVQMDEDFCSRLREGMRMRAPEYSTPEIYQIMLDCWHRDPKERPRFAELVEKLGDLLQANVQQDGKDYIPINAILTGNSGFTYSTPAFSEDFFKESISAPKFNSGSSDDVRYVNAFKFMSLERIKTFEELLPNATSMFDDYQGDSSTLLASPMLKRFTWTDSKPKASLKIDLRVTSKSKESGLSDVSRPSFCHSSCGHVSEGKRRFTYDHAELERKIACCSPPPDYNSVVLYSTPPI

Chain of ABL (P00519 whole entry): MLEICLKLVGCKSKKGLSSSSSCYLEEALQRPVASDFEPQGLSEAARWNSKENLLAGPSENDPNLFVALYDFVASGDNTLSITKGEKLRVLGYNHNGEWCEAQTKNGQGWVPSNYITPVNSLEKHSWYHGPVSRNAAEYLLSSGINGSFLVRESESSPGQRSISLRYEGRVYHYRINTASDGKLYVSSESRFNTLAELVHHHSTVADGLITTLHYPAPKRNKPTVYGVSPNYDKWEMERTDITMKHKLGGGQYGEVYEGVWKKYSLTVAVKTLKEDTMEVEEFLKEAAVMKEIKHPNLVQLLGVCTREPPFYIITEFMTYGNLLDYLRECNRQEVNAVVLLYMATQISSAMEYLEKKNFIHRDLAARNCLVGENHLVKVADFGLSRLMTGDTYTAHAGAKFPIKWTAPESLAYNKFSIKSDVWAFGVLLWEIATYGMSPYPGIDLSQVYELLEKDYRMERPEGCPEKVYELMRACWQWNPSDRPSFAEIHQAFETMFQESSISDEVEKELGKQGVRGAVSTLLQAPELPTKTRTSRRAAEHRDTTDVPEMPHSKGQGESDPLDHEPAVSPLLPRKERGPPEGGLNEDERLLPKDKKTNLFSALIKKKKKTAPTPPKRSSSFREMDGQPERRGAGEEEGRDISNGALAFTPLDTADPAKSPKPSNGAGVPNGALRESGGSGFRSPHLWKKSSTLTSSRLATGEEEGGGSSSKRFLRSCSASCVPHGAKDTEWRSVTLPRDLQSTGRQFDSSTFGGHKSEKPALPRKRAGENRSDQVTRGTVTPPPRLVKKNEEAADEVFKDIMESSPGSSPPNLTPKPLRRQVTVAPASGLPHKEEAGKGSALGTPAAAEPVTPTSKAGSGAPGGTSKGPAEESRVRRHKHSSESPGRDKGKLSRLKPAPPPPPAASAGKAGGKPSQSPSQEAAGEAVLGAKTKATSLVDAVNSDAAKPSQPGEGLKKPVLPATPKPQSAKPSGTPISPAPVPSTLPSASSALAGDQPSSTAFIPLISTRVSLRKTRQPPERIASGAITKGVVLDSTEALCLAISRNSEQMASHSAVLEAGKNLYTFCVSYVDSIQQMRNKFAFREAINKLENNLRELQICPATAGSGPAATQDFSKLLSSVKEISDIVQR

Question: For `Cc1ccc(C(=O)Nc2cccc(C(F)(F)F)c2)cc1-c1ccc2nc(Nc3cnn(C)c3)ncc2c1` [Compound 22, 4-Methyl-3-(2-((1-methyl-1H-pyrazol-4-yl)amino)quinazolin-6-yl)-N-(3-(trifluoromethyl)phenyl)benzamide], which ABL inhibition ratio [1] is on record?
Answer: over 50%

Question: And the EPH-A2 inhibition ratio [2]?
Answer: over 50%

Question: And the FGFR-1 inhibition ratio [3]?
Answer: over 50%

Question: And the c-Src inhibition ratio [4]?
Answer: over 50%

Question: What about the “inhibition ratio on ALK” value [5] of the same compound?
Answer: 18.5%

Question: And the inhibition at 0.1 µM [6]?
Answer: 80.3%

Question: And the “inhibition of DDR2 phosphorylation” value [7]?
Answer: high inhibitory activity

Question: What about the PDGFR inhibition ratio [8] of the same compound?
Answer: over 50%

Question: And the ErbB4 inhibition ratio [9]?
Answer: over 50%

Question: And the AXL inhibition ratio [10]?
Answer: over 50%

Question: And the KDR inhibition ratio [11]?
Answer: over 50%

Question: And the IC50 [12]?
Answer: 8.13 nM

Question: And the inhibition at 0.01 µM ([13]; read-out: RET inhibition @10 nmol/L)?
Answer: > 50%

Question: What about the inhibition at 0.1 µM ([13]; read-out: RET inhibition @100 nmol/L) of the same compound?
Answer: 97.2%

Question: And the VEGFR-1 inhibition ratio [14]?
Answer: over 50%
